Assay outcomes deposited in PubChem by several laboratories.
EBNA-1 inhibitor – blocks EBNA-1 binding to DNA. EBNA-1 DNA binding, fluorescence polarization. inhibition, % at 14.8 µM. actives 0.34% (n = 300,000). AID 1950; in the data active = inhibition above about 28%
GSTO1 counter – blocks human GSTO1 in RBBP9 counter-screen. recombinant GSTO1, activity-based probe fluorescence polarization. inhibition, % at 5.96 µM. actives 1.1% (n = 300,000);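 active = inhibition above the campaign mean inhibition plus 3 SD, cut at about 35% in these data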;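 also: 0% = GSTO1-1 with DMSO and 100% = wells lacking GSTO1-1 enzyme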
Target sequence (P78417 whole entry, looked up): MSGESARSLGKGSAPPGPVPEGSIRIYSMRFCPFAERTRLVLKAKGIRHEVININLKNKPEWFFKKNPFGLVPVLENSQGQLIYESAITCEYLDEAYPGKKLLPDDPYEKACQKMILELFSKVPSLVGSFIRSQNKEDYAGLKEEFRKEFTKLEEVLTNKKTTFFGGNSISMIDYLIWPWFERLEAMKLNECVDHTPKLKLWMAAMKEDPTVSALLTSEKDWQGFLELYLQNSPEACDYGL
procasp3 activ – activates human procaspase-3; P42574; recombinant procaspase-3 D3A, Ac-DEVD-pNA absorbance 405 nm; activation, % at 8.5 µM; actives 0.11% (n = 330,000); AID 463141;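 active = activation above the mean of all tested compounds plus 3 SD, cut at about 21% in these data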;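 also: 0% = DMSO alone and 100% = DMSO wells spiked with extra 5 µM PC-3 D3A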
Target sequence (P42574 whole entry D9A/D28A/D175A): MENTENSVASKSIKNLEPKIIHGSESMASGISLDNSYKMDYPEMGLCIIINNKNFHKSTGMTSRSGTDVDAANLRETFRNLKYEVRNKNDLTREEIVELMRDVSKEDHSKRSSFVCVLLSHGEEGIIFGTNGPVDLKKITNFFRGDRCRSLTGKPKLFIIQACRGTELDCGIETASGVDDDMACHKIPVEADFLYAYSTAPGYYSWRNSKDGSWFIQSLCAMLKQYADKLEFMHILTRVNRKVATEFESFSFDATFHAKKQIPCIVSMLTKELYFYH
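System: Procaspase-3 D3A mutant. Medium: Zinc-free 300 mM NaCl, 50 mM HEPES, 0.01% Triton X-100. Schedule: 1 h preincubation plus 2 h reaction at 25 °C. Measured by: 405 nm absorbance of p-nitroaniline, reads at 0 and 120 min. Read-out: percent activation relative to control range.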
ZTA DNA inh – ZTA (EBV) inhibition in EBNA-1 counter-screen; P03206; ZTA-DNA binding, fluorescence polarization; inhibition, % at 11 µM; actives 0.15% (n = 320,000); in the data active = inhibition above about 33%
Apaf-1 inh – blocks human Apaf-1 apoptosome activity | inhibition, % at 20 µM | actives 0.71% (n = 330,000) | reconstituted apoptosome caspase-3 activity, DEVD-Rh110 fluorescence; active = inhibition of at least 40% at 20 µM;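 also: plate controls were DMSO wells for no effect and DEVD-CHO caspase inhibitor wells for full effect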
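detection = Rh110 fluorescence intensity | test system = biochemical Apaf-1 apoptosome reconstitution | also added = cytochrome c and DEVD-Rh110 substrate | schedule = 30 min plus 50 min, RT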
procasp7 counter – counter-screen: procaspase-7 (human) activation. P55210. recombinant procaspase-7, Ac-DEVD-pNA absorbance 405 nm; D23A/D198A/D206A triple mutant, cannot self-cleave; scale: DMSO 0, 5 µM enzyme 100. activation, % at 8.5 µM. actives 0.093% (n = 330,000). AID 463210;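 active = percent activation above the screen-wide mean plus 3 SD, cut at about 25% in these data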
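buffer or medium = Zinc-free HEPES/NaCl buffer, pH 7.4 | material = Procaspase-7 triple mutant (PC-7 D3A) | input = 2 µM procaspase-7 mutant as dispensed | signal = Epi-absorbance of released pNA at 405 nm, two timepoints | timing = 1 h preincubation, 2 h reaction | replicates = singlicate compound testing | evaluation = % activation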
procasp7 triplic – counter-screen: procaspase-7 (human) activation in triplicate | activation, % at 8.5 µM | shares compounds with procasp3 activ | recombinant procaspase-7, Ac-DEVD-pNA absorbance; asp23/198/206-to-Ala mutant, cannot self-cleave | 210 tested, under 10 active;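 active = mean activation above a set limit taken from an earlier procaspase-7 screen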;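 also: 0% = DMSO wells and 100% = DMSO plus 5 µM procaspase-7 enzyme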
procasp3 conf – confirmation of human procaspase-3 activators; shares compounds with procasp3 activ; recombinant PC-3 D3A, Ac-DEVD-pNA absorbance 405 nm; 100% is higher-enzyme control; activation, % at 8.5 µM; actives 10% (n = 210); AID 488954;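 active = mean activation above a set limit carried over from the earlier primary screen, cut at about 22% in these data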
Apaf-1 inh conf – confirmation of Apaf-1 inhibitors | actives 25% (n = 1,800) | reconstituted apoptosome, caspase-3 DEVD-Rh110 fluorescence | shares compounds with Apaf-1 inh | inhibition, % at 20 µM;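 active = mean inhibition of at least 40% at 20 µM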;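 also: plate controls were DMSO wells for no effect and DEVD-CHO caspase inhibitor control wells for full effect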
Rh110 interf inh – interferes with Rh110 fluorescence, flagging false Apaf-1 inhibitors. shares compounds with Apaf-1 inh. Rh110 fluorescence interference, quenched caspase reaction. activation (fluorescence interference), % at 20 µM. 1,800 tested, under 10 active;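 active = signal rise of 40% or more at 20 µM, treated as a fluorescence artifact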
* marks the source's active call; other numbers are inactive results; · = no result shown. Shown are actives, neighbours in structure and some others; about 1.8% of the full set was active somewhere.

SMILES	EBNA-1 inhibitor	GSTO1 counter	procasp3 activ	ZTA DNA inh	Apaf-1 inh	procasp7 counter	procasp7 triplic	procasp3 conf	others
Cc1ccc(-c2cn(S(=O)(=O)c3cccc4nsnc34)nc2N)cc1	-11.0	3.6	23.1*	-23.1	3.3	-1.7	1.6	0.6
CCOc1cc(/C=C2/SC(=S)N(Cc3ccccc3)C2=O)ccc1O	11.8	-115.5	-8.6	-12.7	6.9	-13.9	·	·
Cn1ccnc1C(O)c1ccccc1 (configuration not stated)	13.1	3.2	2.6	14.4	-3.9	2.2	·	·
CCOc1cccc(-c2c(C(=O)N/N=C/c3ccc(C)s3)nnn2-c2nonc2N)c1	-4.2	-12.0	-1.4	19.1	15.7	-3.6	·	·
O=C(NCc1ccc(C(F)(F)F)cc1)C12CN(Cc3ccccc3)CC1C(c1cccc([N+](=O)[O-])c1)=NO2 (configuration not stated)	-9.1	-2.8	7.0	-9.2	6.5	10.3	·	·
O=C(/C=C1\NC2(CCCC2)Cc2ccccc21)C(=O)N/N=C/c1ccccc1O	-8.3	-12.1	24.4*	0.3	11.0	-0.3	23.8	32.1*
O=C(c1c[nH]c2ccccc12)C(Cl)c1ccccc1 (configuration not stated)	-0.3	16.4	-1.4	-3.7	12.7	-10.1	·	·
CCC(=O)Nc1c(S(=O)(=O)c2ccc(C)cc2)c2nc3ccccc3nc2n1C(C)c1ccccc1 (configuration not stated)	1.3	0.6	26.3*	-9.9	44.4*	6.5	-22.4	-13.7	Apaf-1 inh conf=15.4;Rh110 interf inh=3.9
CCCCCCc1cc2cc(C(=O)OCC)c(=O)oc2cc1O	-3.6	-6.2	35.6*	-15.1	10.0	20.1	-20.7	-12.9
O=S(=O)(NC1CCCCC1)c1ccc(S(=O)(=O)N2CCN3CCCC3C2)cc1 (configuration not stated)	10.2	6.3	37.2*	3.2	-9.3	9.2	2.9	4.5
COc1ccc(-c2cc3ccc(O)cc3oc2=O)cc1	4.3	34.5	21.6*	-8.8	3.3	17.8	-19.6	-14.6
Cc1ccc(NC(=O)CN2CCC(C(=O)c3ccc(F)cc3)CC2)cc1	-7.7	4.9	38.2*	1.5	14.8	8.5	1.8	4.9
CCNC(=O)N1c2ccc(OCC)cc2C(C)=CC1(C)C	1.2	17.5	-4.1	-10.9	14.6	-8.4	·	·
O=c1c2ccccc2c(-c2ccccc2)nn1-c1cc(Cl)cc(Cl)c1	3.7	2.9	22.1*	12.6	15.1	2.7	3.4	6.0
COc1ccc2nc(Nc3nc4cc5c(cc4s3)OCO5)sc2c1	3.9	1.0	68.9*	-25.5	27.2	6.8	-20.0	-14.1
COCCn1c(=NC(=O)c2cc(-c3cccs3)nc3ccccc23)sc2cc(S(N)(=O)=O)ccc21	5.0	-32.4	44.1*	11.6	-0.3	8.6	0.0	-2.9
O=C(N/N=C/c1cc(Br)c(O)c(Br)c1)c1cc2c(ccc3ccccc32)o1	·	·	·	·	29.9	·	·	·
Cc1ccc(C2Nc3ccc4ccccc4c3C3=C2C(=O)CC(C)(C)C3)o1 (configuration not stated)	12.5	-6.8	45.8*	5.8	-2.8	15.4	17.9	7.6
CCCCN(C)C(=O)C1CCCN(S(=O)(=O)c2ccc3c(c2)oc(=O)n3C)C1 (configuration not stated)	-18.8	2.5	-11.2	-8.4	-8.8	1.8	·	·
O=C(CCCCCn1c(=S)[nH]c2cc3c(cc2c1=O)OCO3)N1CCN(C(=O)c2ccco2)CC1	13.8	19.4	2.8	14.2	-15.7	-10.7	·	·
COCCOc1ccc(C(F)(F)F)cc1NC(=O)c1ccccc1	-2.8	-3.0	-7.8	-4.5	-2.3	5.6	·	·
Cc1ccc(-c2nnc3sc(CCc4ccccc4)nn23)cc1	0.2	1.1	3.0	-1.1	11.5	-3.1	·	·
COc1ccc(-c2ccc(C#N)c(SCC(=O)OCc3ccccc3)n2)cc1OC	-5.1	-12.3	34.2*	-10.2	2.9	9.7	3.9	6.4
O=[N+]([O-])c1ccc(S(=O)(=O)NCCS(=O)(=O)N2CCN(c3ccccc3)CC2)cc1	-6.9	3.4	7.7	-1.6	6.3	11.6	·	·
O=[N+]([O-])c1cccc(-c2ccc(CN3CCN(c4ccccc4)CC3)o2)c1	-0.2	0.5	22.8*	2.2	12.8	-4.2	-4.3	1.8
SMILES	EBNA-1 inhibitor	GSTO1 counter	procasp3 activ	ZTA DNA inh	Apaf-1 inh	procasp7 counter	procasp7 triplic	procasp3 conf	others
Cc1c(O)ccc2c(CN3CCN(C/C=C/c4ccccc4)CC3)cc(=O)oc12	-4.8	3.1	23.8*	-9.8	2.1	22.8	-19.9	-14.6
O=c1[nH]c2ccccc2nc1-c1cccs1	5.0	0.8	34.4*	-3.3	22.1	0.7	-21.7	-14.0
COc1ccccc1[C@@H]1C(c2cccc(C)c2)=NN(c2ccccc2)[C@H]1C(=O)N1CCOC1=O	-2.7	-0.2	24.2*	7.5	12.9	18.1	-22.4	-14.7
CCCC(=O)N(Cc1cc(=O)[nH]c2ccccc12)c1ccccc1	6.1	-5.6	74.5*	-4.3	9.4	7.1	3.3	5.1
CC(NC(=O)c1cc2cc([N+](=O)[O-])ccc2oc1=O)C1CCCO1 (configuration not stated)	7.5	2.8	22.1*	-2.1	-4.1	20.9	21.5	32.0*
CC(=O)N1CCN(S(=O)(=O)c2cccc(C(=O)OCc3cccc(F)c3)c2)CC1	·	·	6.5	-1.6	3.3	9.5	·	·
Cc1ccc2cc(S(=O)(=O)NCCCN3CCOCC3)ccc2c1	2.9	-5.3	-4.9	11.5	-5.0	-5.0	·	·
c1ccc(C2=NN(c3ccccc3)C(c3ccco3)C2)cc1 (configuration not stated)	9.7	-5.5	26.2*	-3.3	19.2	23.9	-20.2	-15.2
Cc1cccc(C(=O)NCc2nnc(SCC(=O)Nc3nncs3)n2C)c1	-7.1	-1.8	1.2	-1.8	-0.7	-4.2	·	·
